Experimental data taken from ChEMBL document CHEMBL1140436, “Synthesis, biological activity, and preliminary pharmacokinetic evaluation of analogues of a phosphosulfomannan angiogenesis inhibitor (PI-88)” (J Med Chem, 2005).

Legend:
[1] = molecular target: Fibroblast growth factor 2 (Homo sapiens, UniProt P09038); test: Binding affinity for FGF2 by BIAcore solution affinity assay
How it was run: (§1)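 Surface plasmon resonance solution affinity assay: growth factor preequilibrated with ligand in solution, then injected; specific binding after background subtraction converted to free protein concentration under mass-transport conditions. Kd derived assuming 1:1 stoichiometry; duplicates averaged where measured.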

[2] = molecular target: T1, Vascular endothelial growth factor A, long form (Homo sapiens, UniProt P15692); test: Binding affinity for VEGF by BIAcore solution affinity assay; how it was run: as §1
T1 sequence (P15692 whole entry): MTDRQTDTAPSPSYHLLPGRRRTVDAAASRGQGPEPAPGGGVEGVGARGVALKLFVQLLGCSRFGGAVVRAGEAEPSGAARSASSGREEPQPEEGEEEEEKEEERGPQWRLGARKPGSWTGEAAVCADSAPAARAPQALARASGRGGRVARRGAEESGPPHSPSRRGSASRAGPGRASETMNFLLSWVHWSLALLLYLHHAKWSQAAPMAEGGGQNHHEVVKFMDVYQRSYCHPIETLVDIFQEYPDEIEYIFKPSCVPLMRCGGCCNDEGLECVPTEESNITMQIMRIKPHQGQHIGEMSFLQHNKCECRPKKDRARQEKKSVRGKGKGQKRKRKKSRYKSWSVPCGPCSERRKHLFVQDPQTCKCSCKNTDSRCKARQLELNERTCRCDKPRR

[3] = molecular target: Fibroblast growth factor 1 (Homo sapiens, UniProt P05230); test: Binding affinity for FGF1 by BIAcore solution affinity assay; how it was run: as §1
Chain of Fibroblast growth factor 1 (P05230 whole entry): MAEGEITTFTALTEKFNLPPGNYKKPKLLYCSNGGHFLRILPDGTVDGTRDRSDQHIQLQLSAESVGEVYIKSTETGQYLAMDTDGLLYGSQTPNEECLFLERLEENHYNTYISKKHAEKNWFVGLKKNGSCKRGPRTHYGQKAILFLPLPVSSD

Heparanase = molecular target: T2, Heparanase (Homo sapiens, UniProt Q9Y251); test: Inhibitory activity against human platelet heparanase by Microcon ultrafiltration assay
T2 sequence (Q9Y251 whole entry): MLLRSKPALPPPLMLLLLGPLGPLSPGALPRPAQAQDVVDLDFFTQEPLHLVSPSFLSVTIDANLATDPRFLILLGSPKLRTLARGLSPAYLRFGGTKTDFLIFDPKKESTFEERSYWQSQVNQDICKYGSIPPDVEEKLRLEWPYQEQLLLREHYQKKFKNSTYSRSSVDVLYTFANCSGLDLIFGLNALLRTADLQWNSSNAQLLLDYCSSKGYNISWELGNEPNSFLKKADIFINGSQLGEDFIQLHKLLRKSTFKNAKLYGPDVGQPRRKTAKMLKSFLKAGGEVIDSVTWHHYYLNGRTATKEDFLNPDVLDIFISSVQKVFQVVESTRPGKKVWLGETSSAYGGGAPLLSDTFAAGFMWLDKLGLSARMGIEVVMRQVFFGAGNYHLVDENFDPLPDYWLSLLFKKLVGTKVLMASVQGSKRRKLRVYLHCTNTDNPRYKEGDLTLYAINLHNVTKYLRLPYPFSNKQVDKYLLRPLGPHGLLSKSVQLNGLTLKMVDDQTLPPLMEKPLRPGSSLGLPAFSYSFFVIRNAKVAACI
How it was run: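 Platelet-derived heparanase (100 ng) in 40 mM acetate pH 5.0, 0.1 mg/mL BSA with inhibitor, preequilibrated 10 min at 22 °C. Started with 5 μM [3H]HS, 4 h at 22 °C. Cleaved fragments separated by 10 kDa ultrafiltration and counted; activity = 4 h minus time-0 filtrate, compared with inhibitor-free control. IC50.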

Human alphaherpesvirus 1 [4] = test: Inhibition of cell to cell spread of HSV1; type: functional, organism-based, Human herpesvirus 1 strain KOS; settings: Human alphaherpesvirus 1, KOS321
How it was run: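 African green monkey kidney monolayers infected with HSV-1 KOS321, then 5-fold compound dilutions (0.032–20 μM) in serum-free overlay for 3 days at 37 °C. Area of 20 plaques measured from images, expressed relative to mock-treated cells. IC50 derived.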

Human alphaherpesvirus 1 [5] = test: Inhibition of HSV1 infection; type: functional, organism-based, Human herpesvirus 1 strain KOS; settings: Human alphaherpesvirus 1, KOS321
Rattus norvegicus = test: Plasma concentration in male Sprague-Dawley rat administered with 2.5 mg/kg, iv; type: ADME, organism-based; parameters: dose 2.5 mg/kg, route intravenous; settings: in vivo
How it was run: (§2)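 Plasma sampled predose to 48 h, counted in triplicate by liquid scintillation, no decay correction; <3× background excluded. Apparent parameters from notionally linear log-concentration phase; mean ± SD, n = 4.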

[6] = Area under curve (0-12h) male Sprague-Dawley rat administered with 2.5 mg/kg, iv; type: ADME, organism-based; parameters: time < 12 hr, dose 2.5 mg/kg, route intravenous; settings: in vivo; how it was run: as §2
[7] = Half life in male Sprague-Dawley rat administered with 2.5 mg/kg, iv; type: ADME, organism-based; parameters: dose 2.5 mg/kg, route intravenous; settings: in vivo; how it was run: as §2
[8] = Volume of distribution in male Sprague-Dawley rat administered with 2.5 mg/kg, iv; type: ADME, organism-based; parameters: dose 2.5 mg/kg, route intravenous; settings: in vivo, read-out: Vdss; how it was run: as §2
[9] = Clearance in male Sprague-Dawley rat administered with 2.5 mg/kg, iv; type: ADME, organism-based; parameters: dose 2.5 mg/kg, route intravenous; settings: in vivo; how it was run: as §2

Chain of Fibroblast growth factor 2 (P09038 143-288 limits assumed): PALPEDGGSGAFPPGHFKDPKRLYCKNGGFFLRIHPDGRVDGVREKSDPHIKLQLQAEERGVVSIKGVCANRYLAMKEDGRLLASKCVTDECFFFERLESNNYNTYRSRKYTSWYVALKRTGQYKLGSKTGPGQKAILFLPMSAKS

Kd [1] [nM] | Kd [2] [nM] | Kd [3] [nM] | IC50 (Heparanase) [nM] | IC50 (Human alphaherpesvirus 1 [4]) [nM] | IC50 (Human alphaherpesvirus 1 [5]) [nM] | Cp (Rattus norvegicus) [ng/mL] | AUC(0-t) at 12 h [6] [ng·h/mL] | half-life [7] [min] | Vd [8] [L] | clearance [9] [mL/min/kg] | Compound
68 | 1.7 | 0.144 | 1640 | 400 | 1000 | 35600 | 29700 | 66 | 0.0229 | 1.39 | CCCCCCCCO[C@H]1O[C@H](CO)[C@@H](O)[C@H](O)[C@@H]1O[C@H]1O[C@H](CO)[C@@H](O)[C@H](O[C@H]2O[C@H](CO)[C@@H](O)[C@H](O[C@H]3O[C@H](CO)[C@@H](O)[C@H](O[C@H]4O[C@H](CO)[C@@H](O)[C@H](O)[C@@H]4O)[C@@H]3O)[C@@H]2O)[C@@H]1O
84 | 7.2 | 0.39 | 1850 | 3000 | 2000 | 14000 | 6500 | 47.4 | 0.0551 | 6.33 | O=C(CCCC[C@@H]1SC[C@@H]2NC(=O)N[C@@H]21)NCCCCCC(=O)N[C@H]1O[C@H](CO)[C@@H](O)[C@H](O)[C@@H]1O[C@H]1O[C@H](CO)[C@@H](O)[C@H](O[C@H]2O[C@H](CO)[C@@H](O)[C@H](O[C@H]3O[C@H](CO)[C@@H](O)[C@H](O[C@H]4O[C@H](CO)[C@@H](O)[C@H](O)[C@@H]4O)[C@@H]3O)[C@@H]2O)[C@@H]1O
112 | 7.1 | 0.66 | 2020 | 5000 | 7000 | – | – | – | – | – | O=C(COc1ccccc1)N[C@H]1O[C@H](CO)[C@@H](O)[C@H](O)[C@@H]1O[C@H]1O[C@H](CO)[C@@H](O)[C@H](O[C@H]2O[C@H](CO)[C@@H](O)[C@H](O[C@H]3O[C@H](CO)[C@@H](O)[C@H](O[C@H]4O[C@H](CO)[C@@H](O)[C@H](O)[C@@H]4O)[C@@H]3O)[C@@H]2O)[C@@H]1O
86 | 1.7 | 0.12 | 1830 | 1000 | 2000 | 20500 | 12600 | 49.8 | 0.0384 | 3.32 | OC[C@H]1O[C@H](O[C@@H]2[C@H](O)[C@@H](O[C@@H]3[C@H](O)[C@@H](O[C@@H]4[C@H](O)[C@@H](O[C@@H]5[C@@H](OCc6ccccc6)O[C@H](CO)[C@@H](O)[C@@H]5O)O[C@H](CO)[C@H]4O)O[C@H](CO)[C@H]3O)O[C@H](CO)[C@H]2O)[C@@H](O)[C@@H](O)[C@@H]1O
